# Compound activity: PubChem, several laboratories
# Rows were chosen to be rich in hits. Some 2% of all compounds tested hit in one or more screens of this group.
# CCR6 antag = antagonists of human CCR6 receptor; CHO-K1 CCR6 PathHunter beta-arrestin, luminescence, CCL20-stimulated; inhibition, % at 20 µM; hit rate 0.49% among 340,000; P51684;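 active means compounds whose inhibition of the agonist-driven luminescence signal at 20 µM reaches about 50%, limit read from the data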;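 further: cells stimulated with CCL20 at 14 nM final; plate controls were DMSO with CCL20 for no effect and DMSO without agonist for full effect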
# APJ antagonist = antagonists of human APJ apelin receptor | CHO-K1 APJ beta-arrestin complementation, luminescence | inhibition, % at 20 µM | hit rate 0.32% among 330,000 | AID 2521;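 active means inhibition above about 40% at 20 µM, limit read from the data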;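 further: cells challenged with 10 nM apelin-13 agonist together with compound; plate controls were apelin-13 plus DMSO wells for no effect and DMSO wells lacking apelin-13 for full effect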
# Target sequence (P35414 whole entry, looked up): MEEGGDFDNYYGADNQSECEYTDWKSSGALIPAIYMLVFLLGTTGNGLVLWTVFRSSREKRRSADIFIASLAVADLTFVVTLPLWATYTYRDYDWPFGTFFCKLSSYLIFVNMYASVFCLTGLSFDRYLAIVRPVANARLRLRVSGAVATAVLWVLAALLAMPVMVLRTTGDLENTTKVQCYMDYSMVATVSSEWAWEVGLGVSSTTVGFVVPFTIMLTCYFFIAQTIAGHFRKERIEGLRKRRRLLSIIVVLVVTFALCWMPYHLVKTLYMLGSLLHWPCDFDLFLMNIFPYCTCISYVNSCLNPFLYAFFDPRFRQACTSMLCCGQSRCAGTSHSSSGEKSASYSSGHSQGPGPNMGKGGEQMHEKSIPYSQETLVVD
# APJ ag = activates the human apelin receptor APJ | CHO-K1 APJ PathHunter beta-arrestin, luminescence; 0% DMSO wells, 100% apelin | activation, % at 20 µM | P35414 | hit rate 0.11% among 330,000 | AID 2520;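 active means activation more than six SD over the plate average, tested at 20 µM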;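 further: 0% = DMSO alone and 100% = apelin-13 at 10 nM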
#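 Test system: CHO-K1 APJ beta-arrestin complementation cell line. Amount: cell density 1000 per well. Controls: DMSO negative, 10 nM Apelin-13 positive. Signal: luminescent beta-gal fragment complementation, chemiluminescent substrate. Read-out basis: agonist-driven arrestin binding to APJ. Timing: compound stimulation 90 min at 25 °C, detection 60 min.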
# EBI2 antag = blocks human EBI2 receptor beta-arrestin signaling; P32249; EBI2 beta-arrestin recruitment, luminescence, 7a,25-OHC stimulated; inhibition, % at 5 µM; AID 651636; hit rate 0.81% among 360,000; in the data active means inhibition above about 38%;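 further: enzyme fragment complementation signal reports receptor beta-arrestin coupling in cells; 0% = agonist plus DMSO wells and 100% = wells without agonist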
# CXCR6 block = inhibitors of human CXCR6 receptor | O00574 | CHO-K1 PathHunter CXCR6 beta-arrestin, luminescence | inhibition, % at 20 µM | hit rate 0.36% among 360,000 | AID 602244; in the data active means inhibition above about 34%, passing the limit was not always enough;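 further: antagonist mode with CXCL16 agonist at 10 nM final; 0% = 10 nM CXCL16 with DMSO and 100% = unstimulated wells without agonist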
# GAA850 FXN act = increases GAA850 frataxin promoter reporter activity. HEK293 lucGAA850 FXN promoter luciferase reporter, 24 h; percent of 10 µM SAHA response. activation, % at 6 µM. hit rate 0.56% among 360,000;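 active means activation above the average of all compounds screened plus 3 SD, cutoff fixed separately per campaign, cut at about 7.5% in these data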;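 further: 0% = DMSO wells and 100% = 10 µM SAHA wells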
# EBI2 conf = confirmation of human EBI2 receptor antagonists | inhibition, % at 5 µM | hit rate 29% among 2,400 | EBI2 beta-arrestin luminescence, 7a,25-OHC antagonism | shares compounds with EBI2 antag;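 active means inhibition of at least 50%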
# EBI2 ag = EBI2 agonism counter-screen; 2,400 tested, under 10 active; EBI2-expressing cells, agonist mode, luminescence, 60 min; 0% vehicle, 100% 7α,25-dihydroxycholesterol control; shares compounds with EBI2 antag; AID 652000; activation, % at 5 µM;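 active means activation of at least 50%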
# bGal counter = inhibits E. coli beta-galactosidase, counter-screen for EBI2 antagonists; hit rate 1% among 2,400; AID 652176; shares compounds with EBI2 antag; inhibition, % at 5 µM; purified beta-galactosidase, luminescent Galacton Star, 15 min;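 active means replicate-average signal at least 3 plate SD below neutral wells, shown as high inhibition, flagging enzyme-inhibiting false positives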;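 further: 0% = DMSO wells with enzyme and 100% = wells lacking enzyme; higher means stronger loss of beta-gal luminescence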
# An asterisk follows results filed as active; nt = no result shown.
SMILES,CCR6 antag,APJ antagonist,APJ ag,EBI2 antag,CXCR6 block,GAA850 FXN act,EBI2 conf,EBI2 ag,bGal counter
CCOC(=O)[C@]12Cc3ccc(C)cc3[C@H]1N(C1CCCCC1)C(=O)c1cc(OC)ccc12,nt,nt,nt,52*,28,nt,10,3,-11
O=C1NC(=O)N(c2ccccc2)C(=O)/C1=C/C=C/c1ccco1,22,-29,0,-1,9,6,nt,nt,nt
O=C(COc1ccccc1)N1CCN(CCN2C(=O)c3cccc4cccc(c34)C2=O)CC1,8,-17,2,50*,1,3,16,1,4
CCOC(=O)[C@]12Cc3cc(C)ccc3[C@H]1N(CCC(=O)OC)C(=O)c1ccccc12,nt,nt,nt,-4,7,nt,nt,nt,nt
CCOC(=O)C1(c2ccccc2)CCN(CCC(=O)Nc2cccc(Br)c2)CC1,14,10,-2,59*,-7,-5,27,0,1
COc1ccc(CC2C(=O)NC(C)C(=O)N(C)C3C(=O)N(C)C(Cc4ccc(O)c(c4)Oc4ccc(cc4)C3O)C(=O)NC(C)C(=O)NC(C)C(=O)N2C)cc1 (configuration not stated),4,nt,nt,8,1,-15,nt,nt,nt
O=C(COc1ccc2ccccc2c1)N1CCN(Cc2c[nH]c3ccccc23)CC1,6,-12,-4,83*,-25,1,53*,1,8
CCOC(=O)[C@]12Cc3c(cc(OC)c(OC)c3OC)[C@H]1N(C1CCCCC1)C(=O)c1ccccc12,nt,nt,nt,71*,11,nt,-1,6,-11
COCCNC(=O)N1[C@H]2CC[C@@H]1C(C(=O)OC)=C(c1ccc(OC)c(OC)c1)C2,-4,6,-2,0,10,0,nt,nt,nt
O=C(COc1ccc(Br)cc1)N1CCN(Cc2c[nH]c3ccccc23)CC1,-5,15,1,81*,-3,5,54*,1,9
COc1ccc(CN2CCN(C(=O)COc3ccc4ccccc4c3)CC2)c(OC)c1,13,5,-4,78*,-6,1,69*,2,8
CN1/C(=C\C=Nc2ccccc2)C(C)(C)c2ccccc21,6,-15,1,14,-6,1,nt,nt,nt
CCOC(=O)[C@]12Cc3ccc(C)cc3[C@H]1N(C1CCCCC1)C(=O)c1ccccc12,nt,nt,nt,64*,19,nt,11,1,-8
COC(=O)C1=C(c2ccc(OCc3ccccc3)cc2)C[C@@H]2CC[C@H]1N2C(=O)NCc1cccc(OC)c1,16,-8,-2,57*,15,-12,54*,-1,6
CCOC(=O)C1(c2ccccc2)CCN(CCC(=O)Nc2ccc(C(=O)OC)cc2)CC1,14,10,-2,13,2,0,nt,nt,nt
O=C(c1ccccc1)C(CN1CCCC1)c1ccccc1 (configuration not stated),8,nt,nt,-55,7,-10,nt,nt,nt
CN1/C(=C\C=C2C(=O)NC(=O)NC2=O)C(C)(C)c2ccccc21,10,22,-2,0,-2,1,nt,nt,nt
CCC(C)N1CCN(C(=O)COc2ccc3ccccc3c2)CC1 (configuration not stated),8,26,0,91*,2,1,74*,1,5
CCOC(=O)[C@]12Cc3cc(C)ccc3[C@H]1N(C1CCCCC1)C(=O)c1ccccc12,nt,nt,nt,60*,16,nt,7,2,-11
Cc1cc(/C=C2\C(=O)NC(=O)N(c3ccc(Cl)cc3)C2=O)c(C)n1-c1sc2c(c1C#N)CCCC2,-12,7,4,29,-9,0,nt,nt,nt
COCCCn1c(N)c(C(=O)OCCOC)c2nc3ccccc3nc21,13,10,-9,13,-5,2,nt,nt,nt
CCOC(=O)C1(c2ccccc2)CCN(CCC(=O)Nc2ccc(OC)cc2)CC1,nt,nt,nt,52*,-1,-3,41,4,4
